# EP2 modulator = EP2 receptor modulators, cAMP readout, primary screen, cell-based, HTRF cAMP, PGE2 stimulation; Prostaglandin E2 receptor EP2 subtype (Homo sapiens), P43116; 0.83% of 260,000 active; AID 940, 2007; EP2-expressing cells, cAMP HTRF FRET, PGE2 co-stimulation; induction, % at 25 µM;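 active = compounds whose cAMP rise, as percent of the full-agonist control response, exceeds 60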;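 note: rat C6 glioma line stably carrying human EP2 under a CMV promoter; the protocol text gives 20 µM as final concentration; 100% = response of wells given 1 µM PGE2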
# Target sequence (P43116 whole entry, looked up): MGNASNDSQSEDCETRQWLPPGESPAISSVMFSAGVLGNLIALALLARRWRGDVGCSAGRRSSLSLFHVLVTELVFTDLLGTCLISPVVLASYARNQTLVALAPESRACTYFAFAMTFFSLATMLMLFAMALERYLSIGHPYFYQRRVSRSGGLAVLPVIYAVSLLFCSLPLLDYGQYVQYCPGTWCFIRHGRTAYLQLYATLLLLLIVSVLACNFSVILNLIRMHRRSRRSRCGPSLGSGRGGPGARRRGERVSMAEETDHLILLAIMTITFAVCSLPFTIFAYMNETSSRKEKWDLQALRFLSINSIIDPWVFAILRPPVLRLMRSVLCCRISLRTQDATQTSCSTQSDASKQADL
# NPY-Y2 PAM-ag = NPY-Y2 potentiators or agonists, primary screen, cell-based | Neuropeptide Y receptor type 2 (Homo sapiens), P49146 | cells expressing NPY-Y2, potentiator/agonist read-out | activation, % at 3.6 µM | 0.45% of 220,000 active; in the data active = activation above about 27%;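 note: cells stimulated with NPY near EC25 plus isoproterenol at EC100; 0% = vehicle plus submaximal agonist and 100% = vehicle plus saturating agonist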
# NPY-Y1 antag = NPY-Y1 receptor antagonists, primary screen, cell-based. Neuropeptide Y receptor type 1 (Homo sapiens), P25929. HEK293-CNG Y1 cells, membrane potential fluorescence; NPY at EC95, then isoproterenol. inhibition, % at 3.6 µM. 1% of 200,000 active. AID 1040, 2008;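 active = inhibition above the campaign mean inhibition of all tested compounds plus 3 SD, cut at about 20% in these data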;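 note: 0% = DMSO wells given NPY plus isoproterenol and 100% = isoproterenol alone without NPY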
# Target sequence (P25929 whole entry, looked up): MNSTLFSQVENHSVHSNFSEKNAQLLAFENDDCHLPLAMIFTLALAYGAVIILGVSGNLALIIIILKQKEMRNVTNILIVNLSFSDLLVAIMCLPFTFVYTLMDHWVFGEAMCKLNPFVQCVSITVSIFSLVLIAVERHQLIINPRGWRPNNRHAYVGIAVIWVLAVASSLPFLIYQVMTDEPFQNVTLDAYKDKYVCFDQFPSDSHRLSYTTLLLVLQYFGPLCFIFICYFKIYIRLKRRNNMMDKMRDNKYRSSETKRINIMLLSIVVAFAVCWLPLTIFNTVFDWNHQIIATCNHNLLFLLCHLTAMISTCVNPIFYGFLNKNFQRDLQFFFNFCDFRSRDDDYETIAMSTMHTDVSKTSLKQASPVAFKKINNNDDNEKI
#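 Material: HEK293 Y1/CNG channel cell line; also added: NPY (25 nM), isoproterenol (1 µM), Ro 20-1724 (25 µM); doses: one concentration, 3.6 µM, in 0.4% DMSO; schedule: compound incubation 1 h at room temperature, readout 45 min post-stimulation; technique: membrane potential fluorescence; measure: fluorescence ratio normalized to % inhibition between controls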
# PGE2 EP2 inh = human EP2 receptor antagonists, primary screen, TR-FRET cAMP, C6 glioma cells | 0.52% of 260,000 active | inhibition, % at 25 µM | C6 glioma cells expressing human EP2; cells stimulated with saturating PGE2 | AID 1422, 2008;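 active = percent inhibition above 40 after rounding to a whole number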;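 note: rat C6 glioma host cells with rolipram phosphodiesterase inhibitor present; the protocol text gives 20 µM as final concentration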
# NPY-Y2 antag = NPY-Y2 receptor antagonists, primary screen, cell-based | Neuropeptide Y receptor type 2 (Homo sapiens), P49146 | NPY-Y2 expressing cells, antagonist mode | inhibition, % at 2.7 µM | 0.99% of 140,000 active | AID 793, 2007;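 note: 0% = vehicle with agonist challenge and 100% = reference antagonist with challenge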
# NPY-Y1 PAM-ag = NPY-Y1 receptor potentiators or agonists, primary screen, cell-based. Neuropeptide Y receptor type 1 (Homo sapiens), P25929. NPY-Y1 expressing cells, potentiator/agonist activation. activation, % at 3.6 µM. 0.37% of 220,000 active. AID 1304, 2008; in the data active = activation above about 33%, passing the limit was not always enough;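 note: cells stimulated with NPY at EC10 then isoproterenol at EC100; 0% = low agonist plus stimulus and 100% = saturating agonist plus stimulus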
# NPY1 antag conf = NPY-Y1 receptor antagonists, retest of hits, confirmation, HEK293-CNG cells, membrane potential fluorescence, triplicate | inhibition, % at 3.6 µM | AID 1254, 2008 | shares compounds with NPY-Y1 antag | cAMP; NPY challenge against isoproterenol-raised cAMP | 21% of 1,200 active; in the data active = inhibition above about 20%;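 note: 0% = vehicle with agonist plus stimulus and 100% = stimulus alone without agonist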
# NPY2 antag ctr = NPY-Y2 receptor antagonists, selectivity check, confirmation, counter-screen for NPY-Y1 antagonist project, HEK293-CNG cells, membrane potential fluorescence, triplicate; shares compounds with NPY-Y1 antag; antagonism; cells given NPY, then isoproterenol; inhibition, % at 3.6 µM; 28% of 1,200 active; AID 1255, 2008;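 note: 0% = DMSO with agonist challenge and 100% = reference antagonist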
# NPY-Y2 confirm = NPY-Y2 potentiators or agonists, confirmation, cell-based; 20% of 450 active; activation, % at 3.6 µM; cell-based NPY-Y2 potentiator/agonist assay; shares compounds with NPY-Y2 PAM-ag; in the data active = activation above about 33%
# NPY-Y1 potentiator = NPY-Y1 potentiators or agonists, counter-screen for NPY-Y2 potentiator project, cell-based, fluorescence | Y1 HEK293-CNG cells, membrane potential fluorescence | 20% of 450 active | activation, % at 3.6 µM | shares compounds with NPY-Y2 PAM-ag | AID 1651, 2009; in the data active = activation above about 45%;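 note: cells stimulated with submaximal NPY then isoproterenol with phosphodiesterase inhibitor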
# NPY-Y1 ag 2 = NPY-Y1 direct agonists, selectivity assay for NPY-Y2 potentiator project, cell-based, fluorescence; 37% of 450 active; AID 1702, 2009; HEK293 Y1-CNGC, membrane potential fluorescence, agonism; activation, % at 3.6 µM; shares compounds with NPY-Y2 PAM-ag;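 active = activation above the mean of DMSO-only control wells plus 3 SD, cut at about 18% in these data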;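 note: cells stimulated with 1 µM isoproterenol plus the PDE inhibitor Ro 20-1724; 0% = isoproterenol with DMSO and no NPY and 100% = 40 nM NPY; Y1 agonists lower the membrane potential dye signal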
# CNGC inh = CNGC cAMP sensor activity inhibitors, counter-screen for NPY-Y2 potentiator project, cell-based, HEK293-CNG parental, membrane potential fluorescence; shares compounds with NPY-Y2 PAM-ag; isoproterenol cAMP; inhibition, % at 3.6 µM; 32% of 450 active;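 active = inhibition above the control-well mean plus 3 SD of those wells, cut at about 22% in these data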;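 note: 0% = DMSO with isoproterenol and 100% = DMSO without isoproterenol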
# Y2 agonist ctr = NPY-Y2 direct agonists, counter-screen for NPY-Y2 potentiator project, cell-based, fluorescence; shares compounds with NPY-Y2 PAM-ag; HEK293 Y2/CNGC cells, membrane potential fluorescence, agonist mode; activation, % at 3.6 µM; 56% of 450 active;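 active = activation above the mean of solvent-only control wells plus 3 SD, cut at about 10% in these data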;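 note: cells stimulated by isoproterenol with no NPY added so direct agonism is tested; 0% = DMSO with isoproterenol alone and 100% = NPY at EC100 plus isoproterenol; agonism lowers probe fluorescence through less cAMP and CNG channel opening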
# Numbers without * were called inactive; / = no result given; ! = a repeat was not active. Shown are actives, neighbours in structure and some others; about 2.8% of the full set was active somewhere. Cut-off read from the data, not from the text of the source, unless noted: active = inhibition above about 17%; inactive = the rest.
SMILES,EP2 modulator,NPY-Y2 PAM-ag,NPY-Y1 antag,PGE2 EP2 inh,NPY-Y2 antag,NPY-Y1 PAM-ag,NPY1 antag conf,NPY2 antag ctr,others
Cc1cc(C)cc(NC(=O)c2oc3ccccc3c2COc2ccccc2)c1,54.6,-17.8,22.8*,8.3,-1.0,-31.1,4.8,12.3,
COC(=O)c1ccccc1NC(=O)c1ccc(COc2ccc(C)c(C)c2)o1,12.7,4.8,28.7*,4.2,10.4,-4.7,9.7,11.9,
CCn1nnc(NC(=O)c2ccc(Cl)cc2)n1,4.8,/,/,6.0,/,/,/,/,
Cn1c(COc2nnc(-c3ccc(Cl)cc3)c3ccccc23)nc2ccccc21,23.5,13.1,39.4*,/,0.8,2.8,1.2,-1.1,
COc1ccc(NC(=O)c2cccs2)cc1,-23.2,-2.9,-1.1,14.6,1.1,-10.0,/,/,
CC1CCCCC1NC(=O)CN1C(=O)NC(Cc2ccccc2)(Cc2ccccc2)C1=O (stereo not drawn),25.2,-25.4,24.4*,/,16.2,-37.1,31.4*,27.9*,
CCn1c(SCC(=O)Nc2cccc(Cl)c2C)nnc1-c1ccco1,-5.2,/,/,10.6,/,/,/,/,
COC(=O)c1ccc(COC(=O)CNC(=O)c2ccc(-c3ccccc3)cc2)cc1,-20.0,-6.7,20.8*,6.1,4.4,-6.8,-1.6,2.5,
Cc1oc2c(c1C(=O)c1ccc(Cl)cc1)C(=O)C(=O)c1ccccc1-2,-11.3,1.3,26.4*,/,9.3,-22.3,9.0,12.4,
O=C(c1cc(COc2c(F)cccc2F)on1)N1CCC(c2ccccc2F)C1 (stereo not drawn),9.4,-38.2,11.1,5.2,/,-15.4,/,/,
CC(=O)c1cc(CC=C(C)C)c(O)cc1O,33.8,-7.7,-3.2,7.4,1.2,6.4,/,/,
Cc1ccc([N+](=O)[O-])cc1NC(=O)CN(C1CCCCC1)S(=O)(=O)c1ccc(Cl)cc1,29.5,5.3,2.1,2.6,3.1,18.9,/,/,
O=C(Nc1cccc(C(F)(F)F)c1)/C(=C/c1ccco1)NC(=O)c1cccs1,9.1,-4.7,89.8*,/,1.0,9.4,-1.3,-2.0,
CCC(c1nnnn1Cc1ccc2c(c1)OCO2)N1CCN(c2ccc(OC)cc2)CC1 (stereo not drawn),-20.3,3.4,13.6,17.0,10.3,-13.2,/,/,
Clc1ccc(CNc2nc(CN3CCOCC3)nc3scc(-c4ccccc4)c23)cc1,47.6,-22.7,22.3*,-0.2,13.4,-42.6,21.7*,18.2*,
O=C(CSc1ccc2c(c1)OCCO2)NCCc1ccc(Cl)cc1Cl,6.8,-21.0,20.3*,9.6,12.0,-43.8,8.4,7.4,
COC(/C=C/Nc1ccc(OC)cc1)=C(C#N)C#N,-1.4,-4.9,39.7*,10.0,0.4,-8.0,0.9,0.3,
Cc1cccc(C)c1OC1(c2ccccc2)OC(=O)c2ccccc21 (stereo not drawn),46.3,-19.6,22.3*,7.3,11.2,-10.5,6.1,7.2,
N#Cc1nc(-c2ccc(OCc3ccccc3Cl)cc2)oc1NCCCn1ccnc1,-38.2,-3.9,7.1,/,3.9,10.4,/,/,
CCC(CN1CCOCC1)NC(=O)C1(c2ccccc2F)CC1 (stereo not drawn),-12.9,/,/,2.9,/,/,/,/,
CCOc1cc(C2CC(=O)NC(SCC)=C2C#N)ccc1O (stereo not drawn),5.5,8.9,-1.1,12.8,3.6,-2.8,/,/,
CC1CCCCN1C(=O)CN1CCC(c2ccc3c(c2)OCO3)CC1 (stereo not drawn),-21.8,/,/,/,/,/,/,/,
COc1cc(/C=C/C(=O)NC(C)CCc2ccccc2)cc(OC)c1OC (stereo not drawn),-70.5,-8.6,21.6*,15.5,4.9,-18.1,6.4,9.9,
Cc1ccc(-c2nnn(C3CCN(C(=O)c4cnccn4)CC3)n2)cc1,-39.0,/,/,/,/,/,/,/,
Cc1ccc(-n2ncc3c(SCc4cccnc4)ncnc32)c(C)c1,-22.2,32.8*,25.1*,4.6,/,-8.6,13.0,6.4,NPY-Y2 confirm=-17.0;NPY-Y1 potentiator=-60.1;NPY-Y1 ag 2=-50.3;CNGC inh=-26.9;Y2 agonist ctr=-23.2
COc1ccc(C2(C)NN=C3Sc4ccccc4N32)cc1 (stereo not drawn),-81.9,/,/,7.9,/,/,/,/,

# Screens as filed in PubChem BioAssay.
